Compound activity (PubChem BioAssay)
Scp-1 inhibitor – Scp-1 (human) phosphatase inhibition; Recombinant Scp1, phosphopeptide, malachite green phosphate absorbance; hit rate 0.88% among 340,000; Q9GZU7; inhibition, % at 20 µM;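 active = inhibition above about 50% at 20 µM, limit read from the data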;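 note: plate controls were DMSO wells with enzyme for no effect and wells lacking enzyme for full effect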
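Incubation: 45 min enzyme reaction at room temperature / System: truncated SCP-1 phosphatase (76-261aa) / Reagent: Phospho 17-mer peptide substrate / Buffer or medium: Acidic Tris acetate buffer with magnesium and detergent / Signal: absorbance at 630 nm / Doses: one concentration, 20 µM, with 1.0% DMSO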
LMPTP inh – blocks human LMPTP phosphatase; P24666; recombinant LMPTP-A, OMFP fluorogenic substrate, fluorescence intensity; inhibition, % at 20 µM; hit rate 0.22% among 360,000; AID 651560;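 active = compounds that cut the enzyme signal by at least half of the control window in the single-dose screen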;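 note: plate controls were DMSO wells with enzyme plus substrate for no effect and substrate without enzyme for full effect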
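Material: LMPTP-A; amount: 0.625 nM enzyme; doses: single 20 µM dose; times: reaction 50 min, room temperature, dark; technique: fluorescence intensity of OMFP turnover product; benchmarks: no-enzyme and uninhibited controls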
DNMT1 inh – inhibitors of human DNMT1; DNMT1 molecular beacon, Hinp1I cleavage, fluorescence; inhibition (reported as % activation of signal), % at 10 µM; AID 588458; hit rate 0.83% among 360,000; in the data active = inhibition above about 50%
STEP block – blocks human striatal-enriched tyrosine phosphatase | inhibition, % at 20 µM | hit rate 0.25% among 360,000 | P54829 | AID 588621 | recombinant STEP, OMFP fluorogenic substrate, fluorescence;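 active = inhibition at 20 µM, scaled per plate between control wells, above about 37%, limit read from the data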;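 note: 0% = DMSO with enzyme and substrate and 100% = substrate only without enzyme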
Target sequence (P54829 whole entry, looked up): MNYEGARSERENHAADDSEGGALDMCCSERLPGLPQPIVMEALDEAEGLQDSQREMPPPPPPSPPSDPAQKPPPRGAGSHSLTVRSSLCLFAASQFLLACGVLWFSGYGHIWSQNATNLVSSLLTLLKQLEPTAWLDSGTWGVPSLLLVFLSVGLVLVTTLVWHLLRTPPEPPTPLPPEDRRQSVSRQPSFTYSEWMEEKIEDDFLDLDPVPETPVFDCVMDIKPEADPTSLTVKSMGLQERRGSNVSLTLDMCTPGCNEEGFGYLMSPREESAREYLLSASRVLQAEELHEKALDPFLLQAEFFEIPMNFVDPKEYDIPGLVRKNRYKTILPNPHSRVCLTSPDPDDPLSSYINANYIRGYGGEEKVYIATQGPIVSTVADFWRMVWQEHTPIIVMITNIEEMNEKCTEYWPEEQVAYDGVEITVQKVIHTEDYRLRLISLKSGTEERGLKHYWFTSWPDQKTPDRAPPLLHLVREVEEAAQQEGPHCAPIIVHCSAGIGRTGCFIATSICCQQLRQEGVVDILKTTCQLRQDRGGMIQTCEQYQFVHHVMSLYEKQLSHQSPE
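Test system: STEP tyrosine phosphatase / Reagent: OMFP at 25 µM / Doses: 20 µM, 1% DMSO / Read-out: percent inhibition scaled to no-enzyme and uninhibited-enzyme controls, plate-pattern corrected / Detection: FITC-channel fluorescence of OMFP product / Medium: Bis-Tris buffer pH 6.0, 2.5 mM DTT, 0.005% Tween 20 / Schedule: 20 min at room temperature, dark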
SUMO1 PPI mod – modulators of human SUMO1-mediated protein-protein interactions; inhibition, % at 20 µM; P63165; SUMO1 binding to a labelled peptide, TR-FRET, 1 h; AID 602429; hit rate 0.33% among 360,000; in the data active = inhibition above about 37%
* hit, by the source's call; nt = no result shown. An excerpt weighted towards active compounds, which were near 1.7% of everything screened.

SMILES	Scp-1 inhibitor	LMPTP inh	DNMT1 inh	STEP block	SUMO1 PPI mod
Cc1ccc(N=C2NC(=O)/C(=C\c3ccco3)S2)cc1	7.1	2.0	45.5	-4.8	-6.6
COc1ccc(-c2c(C#Cc3ccsc3)c3ccccc3n2C)cc1	46.0	50.8*	32.5	0.2	1.5
O=S(=O)(Cc1ccco1)Cc1nc(-c2ccc(Cl)cc2)cs1	-18.1	0.6	-6.3	1.1	11.8
CCCCCCCCCCCC1N=C(N)NC(CCCO)=C1C(=O)OC (stereo not drawn)	4.7	3.8	-12.7	12.8	102.7*
Cc1cc(NC(=O)c2cc(C)on2)no1	2.8	-0.1	0.9	-2.9	0.7
CCN(CC(=O)Nc1ccccc1OC)C(=O)CN1C(=O)NC(C)(c2ccc3ccccc3c2)C1=O (stereo not drawn)	-12.0	-0.7	-1.3	-1.5	0.5
COc1ccc(/C=C2\CCc3c2nc2ccccc2c3C(=O)O)cc1OC	14.7	0.7	3.8	4.5	12.8
O=S(=O)(Nc1ccccc1N1CCCCC1)c1ccc(F)cc1F	1.6	1.3	-2.9	-1.3	2.8
CCc1ccc(S(=O)(=O)Nc2cc(SCC(=O)O)c(O)c3ccccc23)cc1	2.6	6.0	16.1	2.9	44.7*
COc1ccc(Cc2nnc3sc(SCC(=O)Nc4ccccc4)nn3c2=O)cc1OC	-6.6	0.1	-0.6	6.8	3.8
O=C(NN1C(=O)/C(=C/C=C/c2ccco2)SC1=S)c1ccncc1	72.0*	44.6	83.7*	55.3*	101.4*
Cc1ccc(NC(=O)c2cccc(NC(=O)/C=C/c3ccco3)c2)cc1C	-14.3	3.0	7.7	-1.3	-1.2
O=C(Nc1cccc(S(=O)(=O)N2CCOCC2)c1)c1cc(S(=O)(=O)N2CCOCC2)c(Cl)cc1Cl	-7.5	-0.5	-0.2	-0.9	0.8
CC(C)[C@H](NC(=O)OCc1ccccc1)C(=O)OCC(=O)NCc1ccco1	58.8*	-1.0	18.8	-1.0	1.9
Cc1cc(=O)oc2cc(OCC(=O)Nc3ccccc3C(N)=O)c(Cl)cc12	4.0	-0.8	2.6	0.1	61.9*
Oc1cccc(C=Nc2cccc3ccccc23)c1O	-7.0	25.1	-8.6	6.4	67.5*
O=C(O)CCNc1cc(N2CCN(C(=O)c3ccco3)CC2)c2noc3c2c1C(=O)c1ccccc1-3	80.9*	11.4	105.7*	41.2*	50.4*
C#CCOCCOCCOCCNc1nc(N2CCN(C(=O)CCCCCCCCCCNC(=O)[C@H](CO)n3cc(CCCSC)nn3)CC2)nc(N2CCN(C(=O)CCCCCCCCCCNC(=O)[C@H](CCCCN)n3cc(CCO)nn3)CC2)n1	11.4	-1.8	-39.8	1.0	-141.1
CC(C)N1C(=O)S/C(=C\c2ccc(-c3ccc(Cl)c(C(=O)O)c3)o2)C1=O	67.6*	-0.5	28.7	8.7	-8.1
O=C(COC(=O)c1ccc([N+](=O)[O-])s1)c1ccc[nH]1	15.5	0.5	50.2*	-6.3	14.1
O=C(COC(=O)/C=C/c1cccs1)NC1CC1	12.3	-0.6	17.1	-1.2	-15.5
Cc1nc(S/C(=C/c2ccc(-c3ccc(C(=O)O)cc3)o2)C(=O)O)n[nH]1	75.5*	0.1	27.6	15.0	8.1
Cc1cc(=O)cc(C)n1-c1ccc(F)cc1F	-14.2	-1.6	-0.6	-1.0	1.2
Cc1cc(C=C2C(=O)c3ccccc3C2=O)c(C)n1C	-5.2	2.5	-10.8	-0.6	51.5*
